Experimental data reported in PubChem BioAssay.
Results filed as inconclusive are left out.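 Rule for the calls, unless noted: active = viability increase at or above a cutoff of the median across tested compounds plus 3 SD (cut at about 8.5% in these data, passing the limit was not always enough); inconclusive = some gains above the cutoff, reason not given; inactive = the rest.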

What was measured:
[1] = S. cerevisiae growth inhibition in permissive medium (OD615), pilot counter-assay for S. cerevisiae lifespan shortening project, permissive growth control (AID 705;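 active = growth inhibition above 25% in both replicates, a cutoff set 3 SD above the mean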); conditions: OD615, 24 h, at 10 µM, stronger effect = higher value
Method in brief: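 System: engineered DeaD yeast; Medium: permissive raffinose/galactose medium; Compound dosing: 10 µM single dose, 0.25% DMSO; Incubation: 4 h cell pre-growth, 24 h exposure at 30 °C; Technique: OD at 615 nm; Evaluation: growth inhibition from lowered OD615 after 24 h.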

[2] = S. cerevisiae growth inhibition in restrictive medium, OD615, pilot screen, restrictive growth control, yeast lifespan reduction project (AID 706;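 active = growth inhibition above a set limit, 3 SD over mean compound inhibition, in both replicates, cut at about 43% in these data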;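 note: modified DeaD lifespan yeast strain shifted to restrictive glucose medium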); conditions: OD615, 48 h, at 10 µM, stronger effect = higher value
Method in brief: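 Material: modified S. cerevisiae; buffer or medium: CSMM-D glucose medium; doses: one concentration, 10 µM final, 0.25% DMSO; incubation: 48 h compound exposure at 30 °C; detection: optical density at 615 nm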

[3] = doxorubicin toxicity protection in MRP-1 cells – H69AR cells, CellTiter-Glo, duplicate, MRP-1 activator project, pilot screen (AID 807); conditions: H69AR viability with doxorubicin, CellTiter-Glo luminescence; at 10 µM; stronger effect = higher value;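 note: compound pretreatment 18-22 h then 72 h combined with doxorubicin; 0% = doxorubicin alone and 100% = vehicle without doxorubicin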
[4] = viability of HCT116 without oncogenic beta-catenin – human colon tumor cells, pilot screen (AID 823;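 active = cell viability at or below a set limit in both duplicate runs, the limit being the all-compound median minus 4 SD, cut at about 23% in these data, passing the limit was not always enough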;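 note: 0% = wells killed by 20 µM Hyamine and 100% = untreated DMSO cell wells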); conditions: HCT116 beta-catenin knockout viability, CellTiter-Glo, 60 h; at 10 µM; stronger effect = lower value
[5] = viability of PTEN-null HCT116 cells – cell-based, HCT116 clonal line, CellTiter-Glo, pilot screen (AID 824;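 active = viability at or below 27.92% in each of two runs, the all-compound median minus 4 SD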;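 note: 0% = 20 µM Hyamine control and 100% = vehicle cell control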); conditions: HCT116 PTEN-deleted viability, 60 h, at 10 µM, stronger effect = lower value
[6] = RAM pathway blockade in budding yeast – dse1pr::URA3 reporter, 5-FOA selection, pilot screen (AID 869;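 active = inhibition over a set limit, the all-compound mean plus 3 SD, in both replicate runs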;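 note: 0% = DMSO wells with no growth and 100% = 10 µM 1-NA-PP1 with full growth; RAM network block rescues cells from 5-FOA so hits raise OD615 growth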); conditions: S. cerevisiae dse1pr::URA3 5-FOA growth, OD615, 2 d; at 10 µM; stronger effect = higher value; strain carries analog-sensitive mutant Cbk1 kinase
[7] = RAM signaling pathway blockade in yeast – S. cerevisiae, Pdr1DBD-CYC8 efflux-inhibited sensitized strain, primary screen (AID 1298;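 active = RAM network inhibition above 8.4% in each of two replicates, 3 SD over the compound average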;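 note: 0% = DMSO untreated cells without growth and 100% = 10 µM 1-NA-PP1 full growth; higher means more yeast growth rescued from 5-FOA killing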); conditions: S. cerevisiae cbk1-as DSE1-URA3 strain, 5-FOA growth OD615, 2 d; at 50 µM; stronger effect = higher value

CC1CCN(C(=O)CNC(=O)Cn2ccc3ccccc3c2=O)CC1
inactive: growth inhibition [1] -9.29% | growth inhibition [2] -0.685% | viability increase [3] -1.73% | viability [4] 98.2% | viability [5] 94.1% | inhibition [6] 0.755% | RAM network inhibition [7] 1.67%

CCOC(=O)c1nnn(-c2nonc2N)c1COc1ccccc1
inactive: growth inhibition [1] -15.7% | growth inhibition [2] -5.9% | viability increase [3] -2.43% | viability [4] 89.5% | viability [5] 87.4% | inhibition [6] 0.05% | RAM network inhibition [7] 3.66%

COc1ccc(-c2cn3c(C)c(C(=O)N4CCN(c5ccc(OC)cc5)CC4)sc3n2)cc1
inactive: growth inhibition [1] -5.73% | growth inhibition [2] -9.94% | viability increase [3] -1.79% | viability [4] 103% | viability [5] 104% | inhibition [6] 2.58% | RAM network inhibition [7] 3.17%

O=C(c1cc(C2CC2)on1)N1CCOCC1
inactive: growth inhibition [1] -4.11% | growth inhibition [2] -0.575% | viability increase [3] 0.15% | viability [4] 96% | viability [5] 98.7% | inhibition [6] 1.57% | RAM network inhibition [7] 2.93%

O=C1NCCCC1C(=O)N1CCN(C(=O)c2ccco2)CC1 (configuration not stated)
inactive: growth inhibition [1] -3.22% | growth inhibition [2] -1.05% | viability increase [3] -0.63% | viability [4] 106% | viability [5] 98.6% | inhibition [6] -0.03% | RAM network inhibition [7] 0.31%

Cn1c(CCNC(=O)C(C)(C)C)nc2ccccc21
inactive: growth inhibition [1] -4.42% | growth inhibition [2] -7.26% | viability increase [3] 0.98% | viability [4] 95.3% | viability [5] 98.5% | inhibition [6] 2.58% | RAM network inhibition [7] 4.43%

CC(=O)c1cccc(NC(=O)CN(c2ccc(F)cc2)S(C)(=O)=O)c1
inactive: growth inhibition [1] -13% | growth inhibition [2] -15.2% | viability increase [3] -3.2% | viability [4] 98.2% | viability [5] 98.7% | inhibition [6] 0.845% | RAM network inhibition [7] 5.96%

COc1ccccc1-c1c(C)nn2c(NCCN3CCCC3)cc(C)nc12
inactive: growth inhibition [1] -3.48% | growth inhibition [2] 0.235% | viability increase [3] -1.54% | viability [4] 87.1% | viability [5] 92.6% | inhibition [6] 0.815% | RAM network inhibition [7] 2.33%

CC(=O)c1ccc(OCC(O)CN2CCOCC2)cc1 (configuration not stated)
inactive: growth inhibition [1] -11.4% | growth inhibition [2] 10.1% | viability increase [3] 0.28% | viability [4] 103% | viability [5] 90.7% | inhibition [6] 2.42% | RAM network inhibition [7] 0.84%

CCN1CCN(C(=O)C2CCN(S(=O)(=O)c3cccc4cccnc34)CC2)CC1
inactive: growth inhibition [1] -6.23% | growth inhibition [2] 2.11% | viability increase [3] -0.43% | viability [4] 108% | viability [5] 96.3% | inhibition [6] 2.33% | RAM network inhibition [7] 0.98%

CCN1C(=O)CS/C1=N\c1nccs1
inactive: growth inhibition [1] 1.12% | growth inhibition [2] 1.68% | viability increase [3] 0.86% | viability [4] 105% | viability [5] 105% | inhibition [6] 1.64% | RAM network inhibition [7] -1.23%

CC(C)NC(=O)CCCc1ccccc1
inactive: growth inhibition [1] -8% | growth inhibition [2] -14.1% | viability increase [3] -1.04% | viability [4] 92.1% | viability [5] 91.1% | inhibition [6] 1.2% | RAM network inhibition [7] -0.58%

CCCn1cc(S(=O)(=O)CC(=O)Nc2ccc(OC)cc2OC)c2ccccc21
inactive: growth inhibition [1] -7.84% | growth inhibition [2] 6.44% | viability increase [3] -1.59% | viability [4] 97.9% | viability [5] 96.4% | inhibition [6] 2.81% | RAM network inhibition [7] -0.12%

CCC(=O)NCCn1c(C)cc2ccccc21
inactive: growth inhibition [1] 8.84% | growth inhibition [2] 11.4% | viability increase [3] -0.96% | viability [4] 104% | viability [5] 92% | inhibition [6] 1.91% | RAM network inhibition [7] -0.46%

O=C(Nc1nnc(-c2ccccc2)o1)Nc1ccccc1Cl
inactive: growth inhibition [1] -15.5% | growth inhibition [2] -12% | viability increase [3] -0.05% | viability [4] 104% | viability [5] 97.4% | inhibition [6] 0.165% | RAM network inhibition [7] 4.83%

COc1ccc(-n2nc3c(c2NC(=O)c2ccc(Br)cc2)CS(=O)C3)cc1 (configuration not stated)
inactive: growth inhibition [1] -4.15% | growth inhibition [2] 4.82% | viability increase [3] -2.41% | viability [4] 85.3% | viability [5] 91.5% | inhibition [6] 0.805% | RAM network inhibition [7] 2.87%

CCCCOC(=O)c1ccc(NS(=O)(=O)c2cc(-c3nnnn3CC)ccc2OC)cc1
inactive: growth inhibition [1] 3.03% | growth inhibition [2] 2.27% | viability increase [3] -2.06% | viability [4] 91.5% | viability [5] 98% | inhibition [6] 0.93% | RAM network inhibition [7] 4.7%

CCN(CC)CCCN1C(=O)C(O)=C(C(C)=O)C1c1ccc(OC)cc1OC (configuration not stated)
inactive: growth inhibition [1] -0.68% | growth inhibition [2] -3.67% | viability increase [3] -2.64% | viability [4] 98.5% | viability [5] 92.4% | inhibition [6] 1.03% | RAM network inhibition [7] 1.44%

CC(C)CCNC(=O)C1C2C=CC3(CN(Cc4ccccc4Cl)C(=O)C13)O2 (configuration not stated)
inactive: growth inhibition [1] -8.87% | growth inhibition [2] -13.5% | viability increase [3] -3.35% | viability [4] 103% | viability [5] 98.3% | inhibition [6] 0.82% | RAM network inhibition [7] 8.03%

CCn1c(CNC(=O)C23CC4CC(CC(C4)C2)C3)nnc1SCC(=O)Nc1nnc(C)s1
inactive: growth inhibition [1] 2.36% | growth inhibition [2] 24.3% | viability increase [3] 0.62% | viability [4] 96.7% | viability [5] 96.9% | inhibition [6] 2.5% | RAM network inhibition [7] 2.71%

COc1ccc(-n2c(Cc3cc(=O)[nH]c(=O)[nH]3)nnc2SCc2ccccc2)cc1
inactive: growth inhibition [1] 6.28% | growth inhibition [2] -3.2% | viability increase [3] -0.7% | viability [4] 108% | viability [5] 103% | inhibition [6] 0.455% | RAM network inhibition [7] 3.82%

COc1ccc(OC)c2[nH]c(=O)c(CCNC(=O)c3cc4ccccc4o3)cc12
inactive: growth inhibition [1] -6.5% | growth inhibition [2] -3.6% | viability increase [3] 2.38% | viability [4] 87.8% | viability [5] 94.7% | inhibition [6] 0.6% | RAM network inhibition [7] 7.96%

Cc1sc2ncnc(SCC(=O)c3cccs3)c2c1C
inactive: growth inhibition [1] 6.02% | growth inhibition [2] 10.6% | viability increase [3] -1.23% | viability [4] 100% | viability [5] 94.3% | inhibition [6] 0.73% | RAM network inhibition [7] 3.92%

O=C(NCCOC(=O)c1ccncc1)c1ccccc1
inactive: growth inhibition [1] -0.685% | growth inhibition [2] -1.32% | viability increase [3] -0.4% | viability [4] 99.2% | viability [5] 99.7% | inhibition [6] 1.27% | RAM network inhibition [7] 3.05%

Cc1nc2ccccc2c2oc(C(=O)NCCCN3CCC(C)CC3)cc12
inactive: growth inhibition [1] 2.51% | growth inhibition [2] 17.8% | viability increase [3] -5.7% | viability [4] 63.6% | viability [5] 64.7% | inhibition [6] 1.96% | RAM network inhibition [7] 6.26%

CCOC(=O)c1sc(NC(C)=O)cc1C
inactive: growth inhibition [1] -1.26% | growth inhibition [2] 4.88% | viability increase [3] 0.69% | viability [4] 115% | viability [5] 96% | inhibition [6] 0.47% | RAM network inhibition [7] 1.02%

O=C(NCc1ccccn1)C1CC(=O)N(C2CCCC2)C1 (configuration not stated)
inactive: growth inhibition [1] -5.27% | growth inhibition [2] 4.21% | viability increase [3] 1.73% | viability [4] 103% | viability [5] 96.9% | inhibition [6] 1.5% | RAM network inhibition [7] 2.33%

CC1=CCC2C(=O)N(c3ccc(C)c(Br)c3)C(=O)C2C1 (configuration not stated)
inactive: growth inhibition [1] 5.96% | growth inhibition [2] -0.835% | viability increase [3] 0.55% | viability [4] 99.5% | viability [5] 95.4% | inhibition [6] 0.08% | RAM network inhibition [7] 0%

CCOc1ccc(C2CC(=O)NC(SC)=C2C#N)cc1 (configuration not stated)
inactive: growth inhibition [1] -15.8% | growth inhibition [2] -15.5% | viability increase [3] -2.65% | viability [4] 104% | viability [5] 94.9% | inhibition [6] 0.595% | RAM network inhibition [7] 6.38%

CS(=O)(=O)N1Cc2ccccc2CC1C(=O)Nc1ccccc1C(N)=O (configuration not stated)
inactive: growth inhibition [1] -2.29% | growth inhibition [2] -1.52% | viability increase [3] -1.04% | viability [4] 108% | viability [5] 97% | inhibition [6] 3.26% | RAM network inhibition [7] 7.36%

COc1cc(C(=O)Nc2ccc(S(=O)(=O)N3CCCCC3C)cc2)cc(OC)c1OC (configuration not stated)
inactive: growth inhibition [1] -18.5% | growth inhibition [2] -16.6% | viability increase [3] -4.48% | viability [4] 69.9% | viability [5] 65.7% | inhibition [6] 1.7% | RAM network inhibition [7] 4.51%

Cc1ccnc(N2C(=O)c3ccccc3C2Nc2cccc(C)c2C)c1 (configuration not stated)
inactive: growth inhibition [1] -14% | growth inhibition [2] -0.8% | viability increase [3] 0.92% | viability [4] 92% | viability [5] 87.1% | inhibition [6] 1.32% | RAM network inhibition [7] 6.56%

N#Cc1nc(-c2ccccc2F)oc1NCCN1CCOCC1
inactive: growth inhibition [1] -19.2% | growth inhibition [2] -36.8% | viability increase [3] -1.89% | viability [4] 104% | viability [5] 95% | inhibition [6] 1.17% | RAM network inhibition [7] 0.32%

O=C(Oc1ccc2c(=O)c(Cl)coc2c1)c1ccncc1
inactive: growth inhibition [1] -0.185% | growth inhibition [2] 7.12% | viability increase [3] -4.3% | viability [4] 90.4% | viability [5] 99.2% | inhibition [6] 0.015% | RAM network inhibition [7] -0.99%

Cc1cccc(-n2c(Cc3cc(=O)[nH]c(=O)[nH]3)nnc2SCC(=O)N2CCCCC2)c1
inactive: growth inhibition [1] 4% | growth inhibition [2] 16.8% | viability increase [3] -0.52% | viability [4] 106% | viability [5] 87.8% | inhibition [6] 3.3% | RAM network inhibition [7] -0.11%

Cc1cc(C)n(CC(O)Cn2c3ccccc3c3ccccc32)c(=O)n1 (configuration not stated)
inactive: growth inhibition [1] -7.41% | growth inhibition [2] -12.9% | viability increase [3] -2.44% | viability [4] 90% | viability [5] 91.5% | inhibition [6] 1.3% | RAM network inhibition [7] 5.3%
